# Data: ChEMBL document CHEMBL1137333, “Synthesis, radiosynthesis, and biological evaluation of carbon-11 labeled 2beta-carbomethoxy-3beta-(3'-((Z)-2-haloethenyl)phenyl)nortropanes: candidate radioligands for in vivo imaging of the serotonin transporter with positron emission tomography” (J Med Chem, 2006)
# Tests used:
# [1] = system: Cynomolgus monkey; assay: Uptake in anesthetized cynomolgus monkey caudate after 27.5 mins; type: ADME, organism-based, Caudate nucleus; details: in vivo
# Procedure, shortened: (§1)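 Baseline microPET (Concorde P4) regional brain time-activity curves in anesthetized cynomolgus monkey following injection of the [11C]-labelled tracer, with radioactivity followed over the scan.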
# [2] = system: Cynomolgus monkey; assay: Uptake in anesthetized cynomolgus monkey midbrain after 6.5 mins; type: ADME, organism-based; details: in vivo
# Procedure, shortened: (§2)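 Baseline microPET scan (P4 scanner) of anesthetized cynomolgus monkeys after injection of the carbon-11 labelled nortropane tracer. Two baseline studies were run per tracer. Radioactivity was followed over time in regional brain time-activity curves.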
# [3] = system: Cynomolgus monkey; assay: Uptake in anesthetized cynomolgus monkey cerebellum after 0.5 mins; type: ADME, organism-based; details: in vivo; procedure, shortened: as §1
# [4] = system: Cynomolgus monkey; assay: Uptake in anesthetized cynomolgus monkey thalamus after 65.0 mins; type: ADME, organism-based; details: in vivo
# Procedure, shortened: (§3)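 Baseline microPET (Concorde P4) scan in anesthetized cynomolgus monkeys after injection of the carbon-11 labeled tracer, with no chase drug. Regional brain time-activity curves were followed over the scan. Tracer radiochemical purity and specific activity were determined by analytical HPLC at the time of injection.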
# [5] = system: Cynomolgus monkey; assay: Ratio of uptake in midbrain to cerebellum of anesthetized cynomolgus monkey after 105 mins; type: ADME, organism-based; details: in vivo, 1.75 h
# Procedure, shortened: (§4)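 Baseline microPET (Concorde P4) in anesthetized cynomolgus monkey after injection of the [11C]-labelled tracer. Regional time-activity curves were taken, and each region's uptake was divided by cerebellum uptake (low-SERT reference) at 65, 85 and 105 min postinjection.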
# [6] = system: Cynomolgus monkey; assay: Ratio of uptake in medulla to cerebellum of anesthetized cynomolgus monkey after 85 mins; type: ADME, organism-based; details: in vivo; procedure, shortened: as §4
# [7] = system: Cynomolgus monkey; assay: Uptake in anesthetized cynomolgus monkey occipital after 12.5 mins; type: ADME, organism-based, Macaca mulatta, Occipital cortex; details: rhesus monkey, in vivo; procedure, shortened: as §2
# [8] = system: Cynomolgus monkey; assay: Uptake in anesthetized cynomolgus monkey medulla after 55.0 mins; type: ADME, organism-based, Medulla of organ; details: in vivo; procedure, shortened: as §2
# [9] = system: Cynomolgus monkey; assay: Uptake in anesthetized cynomolgus monkey putamen after 6.5 mins; type: ADME, organism-based; details: in vivo; procedure, shortened: as §3
# [10] = system: Cynomolgus monkey; assay: Uptake in anesthetized cynomolgus monkey occipital after 2.5 mins; type: ADME, organism-based, Macaca mulatta, Occipital cortex; details: rhesus monkey, in vivo; procedure, shortened: as §2
# [11] = system: Cynomolgus monkey; assay: Ratio of uptake in thalamus to cerebellum of anesthetized cynomolgus monkey after 105 mins; type: ADME, organism-based; details: in vivo, 1.75 h; procedure, shortened: as §4
# [12] = system: Cynomolgus monkey; assay: Ratio of uptake in medulla to cerebellum of anesthetized cynomolgus monkey after 65 mins; type: ADME, organism-based; details: in vivo; procedure, shortened: as §4
# [13] = system: Cynomolgus monkey; assay: Ratio of uptake in thalamus to cerebellum of anesthetized cynomolgus monkey after 65 mins; type: ADME, organism-based; details: in vivo; procedure, shortened: as §4
# [14] = system: Cynomolgus monkey; assay: Uptake in anesthetized cynomolgus monkey putamen after 12.5 mins; type: ADME, organism-based; details: in vivo; procedure, shortened: as §3
# [15] = system: Cynomolgus monkey; assay: Uptake in anesthetized cynomolgus monkey putamen after 15.5 mins; type: ADME, organism-based; details: in vivo; procedure, shortened: as §3
# [16] = system: Cynomolgus monkey; assay: Uptake in anesthetized cynomolgus monkey pons after 95.0 mins; type: ADME, organism-based; details: in vivo; procedure, shortened: as §3
# [17] = system: Cynomolgus monkey; assay: Uptake in anesthetized cynomolgus monkey caudate after 9.5 mins; type: ADME, organism-based, Caudate nucleus; details: in vivo; procedure, shortened: as §1
# [18] = system: Cynomolgus monkey; assay: Ratio of uptake in caudate to cerebellum of anesthetized cynomolgus monkey after 105 mins; type: ADME, organism-based; details: in vivo, 1.75 h; procedure, shortened: as §4
# [19] = system: Cynomolgus monkey; assay: Uptake in anesthetized cynomolgus monkey medulla after 27.5 mins; type: ADME, organism-based, Medulla of organ; details: in vivo; procedure, shortened: as §2
# [20] = system: Cynomolgus monkey; assay: Uptake in anesthetized cynomolgus monkey medulla after 35.0 mins; type: ADME, organism-based, Medulla of organ; details: in vivo; procedure, shortened: as §2
# [21] = system: Cynomolgus monkey; assay: Uptake in anesthetized cynomolgus monkey frontal after 45.0 mins; type: ADME, organism-based, Frontal cortex; details: in vivo, 0.75 h; procedure, shortened: as §2
# [22] = system: Cynomolgus monkey; assay: Uptake in anesthetized cynomolgus monkey putamen after 115.0 mins; type: ADME, organism-based; details: in vivo; procedure, shortened: as §3
# [23] = system: Cynomolgus monkey; assay: Uptake in anesthetized cynomolgus monkey frontal after 35.0 mins; type: ADME, organism-based, Frontal cortex; details: in vivo; procedure, shortened: as §2
# [24] = system: Cynomolgus monkey; assay: Ratio of uptake in occipital to cerebellum of anesthetized cynomolgus monkey after 65 mins; type: ADME, organism-based; details: in vivo; procedure, shortened: as §4
# [25] = system: Cynomolgus monkey; assay: Uptake in anesthetized cynomolgus monkey putamen after 9.5 mins; type: ADME, organism-based; details: in vivo; procedure, shortened: as §3
# [26] = system: Cynomolgus monkey; assay: Uptake in anesthetized cynomolgus monkey occipital after 55.0 mins; type: ADME, organism-based, Occipital cortex; details: in vivo; procedure, shortened: as §2
# [27] = system: Cynomolgus monkey; assay: Ratio of uptake in midbrain to cerebellum of anesthetized cynomolgus monkey after 85 mins; type: ADME, organism-based; details: in vivo; procedure, shortened: as §4
# [28] = system: Cynomolgus monkey; assay: Uptake in anesthetized cynomolgus monkey cerebellum after 45.0 mins; type: ADME, organism-based; details: in vivo, 0.75 h; procedure, shortened: as §1
# [29] = system: Cynomolgus monkey; assay: Uptake in anesthetized cynomolgus monkey caudate after 35.0 mins; type: ADME, organism-based, Caudate nucleus; details: in vivo; procedure, shortened: as §1
# [30] = system: Cynomolgus monkey; assay: Uptake in anesthetized cynomolgus monkey frontal after 15.5 mins; type: ADME, organism-based, Frontal cortex; details: in vivo; procedure, shortened: as §2
# [31] = system: Cynomolgus monkey; assay: Uptake in anesthetized cynomolgus monkey cerebellum after 95.0 mins; type: ADME, organism-based; details: in vivo; procedure, shortened: as §1
# [32] = system: Cynomolgus monkey; assay: Ratio of uptake in pons to cerebellum of anesthetized cynomolgus monkey after 105 mins; type: ADME, organism-based; details: in vivo, 1.75 h; procedure, shortened: as §4
# [33] = system: Cynomolgus monkey; assay: Uptake in anesthetized cynomolgus monkey frontal after 65.0 mins; type: ADME, organism-based, Frontal cortex; details: in vivo; procedure, shortened: as §2
# [34] = system: Cynomolgus monkey; assay: Uptake in anesthetized cynomolgus monkey occipital after 85.0 mins; type: ADME, organism-based, Macaca mulatta, Occipital cortex; details: rhesus monkey, in vivo; procedure, shortened: as §2
structure (smiles),measurement,setting,value
[11CH3]OC(=O)[C@@H]1C2CCC(C[C@@H]1c1cccc(/C=C/Br)c1)N2 (some centres undefined),Drug uptake,[1],5.98
same,Drug uptake,[2],4.84
same,Drug uptake,[3],0.01
same,Drug uptake,[4],6.39
same,Ratio,[5],1.9
same,Ratio,[6],1.6
same,Drug uptake,[7],4.08
same,Drug uptake,[8],7.31
same,Drug uptake,[9],4.44
same,Drug uptake,[10],0.65
same,Ratio,[11],1.6
same,Ratio,[12],1.4
same,Ratio,[13],1.3
same,Drug uptake,[14],5.62
same,Drug uptake,[15],6.07
same,Drug uptake,[16],8.08
same,Drug uptake,[17],4.35
same,Ratio,[18],1.7
same,Drug uptake,[19],7.08
same,Drug uptake,[20],7.19
same,Drug uptake,[21],3.76
same,Drug uptake,[22],7.1
same,Drug uptake,[23],3.7
same,Ratio,[24],0.8
same,Drug uptake,[25],5.41
same,Drug uptake,[26],5.3
same,Ratio,[27],1.8
same,Drug uptake,[28],5.58
same,Drug uptake,[29],6.21
same,Drug uptake,[30],3.21
same,Drug uptake,[31],4.09
same,Ratio,[32],1.8
same,Drug uptake,[33],3.8
same,Drug uptake,[34],5.21
